Bfl-1 A1 inh = inhibitors of the anti-apoptotic protein A1, read as caspase activation; AID 2462; MEF A1-2A-BIM cells, Caspase-Glo 3/7 luminescence, 3 h; percent of clofoctol response, vehicle zero; caspase activation, % (test concentration not listed); 0.066% of 330,000 active;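 active = over half of replicate activation scores above 10%, or exactly half above 10 with the replicate mean above 10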
MC4R ag barr = agonists of human melanocortin 4 receptor (MC4R) beta-arrestin; 0.98% of 360,000 active; activation, % at 8.9 µM; U2OS MC4R beta-arrestin complementation, luminescence; percent of melanotan II response, DMSO zero; P32245; AID 540308;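 active = activation above a per-plate cutoff, the mean activation of sample wells on that plate plus 3 SD, cut at about 8% in these data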
Target sequence (P32245 whole entry, looked up): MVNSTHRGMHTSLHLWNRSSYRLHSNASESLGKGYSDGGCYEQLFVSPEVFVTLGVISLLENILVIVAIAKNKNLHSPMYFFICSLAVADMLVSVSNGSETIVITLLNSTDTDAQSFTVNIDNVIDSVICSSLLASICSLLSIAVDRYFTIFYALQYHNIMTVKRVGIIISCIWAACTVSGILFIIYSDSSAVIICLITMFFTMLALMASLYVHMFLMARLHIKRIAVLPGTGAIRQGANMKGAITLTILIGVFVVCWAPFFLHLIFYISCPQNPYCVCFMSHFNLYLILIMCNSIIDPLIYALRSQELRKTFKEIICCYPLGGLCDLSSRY
MC4R antag cAMP = antagonists of human melanocortin 4 receptor (MC4R); MC4R-expressing cells, MTII-stimulated cAMP, LANCE TR-FRET; P32245; 0.48% of 360,000 active; inhibition, % at 6.5 µM;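 active = inhibition above its plate's cutoff, the mean of tested wells on that plate plus 3 SD, cut at about 29% in these data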
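Material: human MC4R-expressing U2OS cells. Probe or stimulus: Melanotan II challenge. Dosing: 6.5 µM single dose. Times: 30-min compound, 1-h challenge, 1-h detection, room temperature. Technique: TR-FRET with Eu-cAMP and labeled anti-cAMP, 671 nm. Replication: singlicate.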
NALP3 yeast inh = blocks the NALP3 inflammasome reconstituted in yeast | AID 2825 | Yeast reconstituted NLRP3/ASC/caspase-1, beta-gal luminescence, 24 h | inhibition, % at 10 µM | 0.39% of 330,000 active;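 active = inhibition of 50% or more; inactive = inhibition below 50%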
Tb MetRS inh = Trypanosoma brucei MetRS inhibition; purified T. brucei MetRS, ATP depletion, Kinase-Glo luminescence; 0.4% of 360,000 active; inhibition, % at 11.9 µM;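 active = inhibition above a per-plate cutoff of the control wells' mean inhibition plus 3 SD, cut at about 5.5% in these data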
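Test system – parasite MetRS enzyme · Reagent – substrates ATP, L-methionine and bulk Escherichia coli tRNA · Doses – 11.9 µM compound single dose, 0.9% DMSO · Times – 15 min enzyme-compound preincubation, 2 h reaction, 10 min detection, 25 °C · Signal – Kinase-Glo luminescence, ATP depletion format · Controls – DMSO-only wells as low control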
NALP1 inh = blocks the NALP1 inflammasome reconstituted in yeast; S. cerevisiae NALP1/ASC/caspase-1 growth, X-gal OD620, 72 h; inhibition, % at 10 µM; 0.61% of 280,000 active; in the data active = inhibition mostly above about 24%, no sharp cut-off; inactive = mostly below about 32%
MC4R barr conf = human MC4R beta-arrestin agonism confirmation; shares compounds with MC4R ag barr; U2OS MC4R beta-arrestin recruitment, luminescence; scaled DMSO 0%, Melanotan II 100%; activation, % at 8.9 µM; 31% of 2,400 active;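 active = mean activation across replicates above the hit cutoff set in the earlier primary screen, cut at about 8% in these data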
MOR-DOR barr ag = counter-screen for MC4R agonists: agonists of mu-delta opioid heterodimer; shares compounds with MC4R ag barr; activation, % at 9.2 µM; U2OS PathHunter beta-arrestin, beta-gal luminescence; percent of deltorphin B response, DMSO zero; 5.8% of 2,400 active; AID 602194;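 active = mean activation across replicates exceeds the hit threshold derived in the earlier primary screen, cut at about 18% in these data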
A number is an active result; 0 = inactive; - = not tested or not shown. In the library only some 2.5% were active in any assay of this set; here they are far more common.

SMILES | Bfl-1 A1 inh | MC4R ag barr | MC4R antag cAMP | NALP3 yeast inh | Tb MetRS inh | NALP1 inh | MC4R barr conf | MOR-DOR barr ag
Cc1csc(NC(=O)CSc2nc3sc(C)c(C)c3c(=O)[nH]2)n1 | 0 | 0 | 0 | 0 | 0 | 0 | - | -
O=S(CC(O)c1ccccc1)c1ccccc1 (stereo not drawn) | - | 0 | 0 | - | 0 | - | - | -
Cc1c(C(=O)NC2CCCc3ccccc32)oc2ccc(S(=O)(=O)N3CCCC3)cc12 (stereo not drawn) | 0 | 14 | 0 | 0 | 0 | 0 | 0 | 0
COc1ccc(-c2nc(C(N)=O)c3[nH]c(=O)n(-c4cccc(Cl)c4)c3n2)cc1OC | - | 13 | 0 | - | 0 | 0 | 11 | 0
O=[N+]([O-])c1cc(C(F)(F)F)ccc1NCCc1c[nH]c2ccc(O)cc12 | 0 | 14.8 | 0 | 0 | 0 | 0 | 0 | 0
Cc1cc(C)cc(N(CCC#N)C(=O)COC(=O)c2nc3nc(C)cc(C)n3n2)c1 | 0 | 0 | 0 | 0 | 0 | - | - | -
COc1cccc(-c2sc3ccccc3c2-c2ccc(OCCN(C)C)cc2)c1 | 0 | 29 | 0 | 0 | 0 | - | 56 | 0
COC(=O)C1=C(C)N(Cc2ccccc2)C(=NCc2ccccc2)N[C@H]1c1ccccc1 | 0 | 0 | 0 | 0 | 0 | - | - | -
CC(C)C[C@H](NC(=O)N1CCn2c1nc1ccccc12)C(=O)N[C@@H](Cc1ccccc1)C(=O)O | 0 | 0 | 0 | 0 | 0 | 0 | - | -
Cc1cccc(NC(=O)c2oc(=O)c3ccccc3c2-c2ccccc2)c1C | 0 | 11 | 0 | 0 | 0 | 0 | 0 | 0
COC(=O)C1=C(C)N(Cc2ccccc2)C(=NCc2ccccc2)N[C@H]1c1cccc(F)c1 | 0 | 9.6 | 0 | 0 | 0 | 0 | 11 | 0
CN(C)C1=NC(=O)/C(=C/c2ccc(-c3ccc(S(N)(=O)=O)cc3)o2)S1 | 0 | - | - | 0 | - | 0 | - | -
COc1cc(NC(=O)CSc2ncnc3sc4c(c23)CCCC4)c(C(=O)O)cc1OC | 0 | 0 | 0 | 0 | 0 | 0 | - | -
CCSc1nnc(NC(=O)c2cccc3ccccc23)s1 | 0 | 14 | 0 | 0 | 0 | 0 | 0 | 0
c1ccc(-c2sc3ccccc3c2-c2ccc(OCCN3CCCC3)cc2)cc1 | 0 | 14 | 0 | 0 | 0 | - | 32 | 0
COc1ccc(S(=O)(=O)N(Cc2ccccc2)Cc2nc3ccccc3c(=O)[nH]2)cc1 | 0 | 0 | 0 | 0 | 0 | 0 | - | -
CCCCCCCCC[n+]1cccc2c3ccccc3ccc21 | 0 | 13 | 0 | 0 | 5.7 | 0 | 8.4 | 0
COc1cc(C(F)(F)F)nc2ccc(C#CCOC(=O)Nc3ccccc3)cc12 | 0 | 14 | 0 | 0 | 0 | - | 0 | 0
Nc1cccc(Oc2ccc3c(c2)C(=O)NC3=O)c1 | 0 | 0 | 0 | 0 | 0 | 0 | - | -
CC1CCN(S(=O)(=O)c2ccc(NC(=O)c3ccncc3)cc2)CC1 | 0 | 0 | 0 | 0 | 0 | 0 | - | -
CSc1ccccc1OC1CCN(Cc2ccccc2)CC1 | 0 | 0 | 0 | 0 | 0 | 0 | - | -
O=C(Nc1ccc(O)c(-c2nc3ccccc3s2)c1)c1cccs1 | 0 | 24 | 0 | 0 | 0 | 0 | 0 | 0
COc1cccc(OC)c1C(=O)Nc1cccc(S(=O)(=O)Nc2ccccc2Cl)c1 | 0 | 0 | 0 | 0 | 0 | - | - | -
CC1CC(C)CN(S(=O)(=O)c2ccc(C(=O)Nc3sccc3C(N)=O)cc2)C1 (stereo not drawn) | 0 | 13 | 0 | 0 | 0 | 0 | 14 | 0
CC(C)COc1ccc(S(=O)(=O)NNC(=O)c2cc3ccccc3o2)cc1 | 0 | 11 | 0 | 0 | 0 | 0 | 12 | 0
SMILES | Bfl-1 A1 inh | MC4R ag barr | MC4R antag cAMP | NALP3 yeast inh | Tb MetRS inh | NALP1 inh | MC4R barr conf | MOR-DOR barr ag
CCOC(=O)c1sc(Nc2ccc(OCC)cc2)nc1C | 0 | 0 | 0 | 0 | 0 | 0 | - | -
CCC(C)c1ccc(OCc2ccc(C(=O)O)o2)cc1 (stereo not drawn) | 0 | 0 | 0 | 0 | 0 | 0 | - | -
Cc1ccc(C(=O)N/N=C\c2cc3c(cc2Br)OCO3)s1 | 0 | 12.1 | 0 | 0 | 0 | 0 | 10.4 | 0
COC(=O)c1c(NC(=O)CSc2ncnc3ccccc23)sc(C)c1C | 0 | 15 | 0 | 0 | 0 | - | 0 | 0
CCOC(=O)C1=CC[C@H]2c3c(c4ccccc4n3C)C[C@H]1N2C | 0 | 0 | 0 | 0 | 0 | - | - | -
CCc1ccc2oc(C(=O)Nc3nonc3C)c(C)c2c1 | 0 | 0 | 0 | 0 | 0 | 0 | - | -
O=C(Nc1ccc(O)c(-c2nc3ccccc3s2)c1)c1cc(=O)c2ccccc2o1 | 0 | 0 | 0 | 0 | 0 | 0 | - | -
CCN(C(=O)CSc1nc2ccccc2[nH]1)C1CCS(=O)(=O)C1 (stereo not drawn) | 0 | 0 | 0 | 0 | 0 | - | - | -
CC1CCN(CC(=O)Nc2ccc(S(=O)(=O)N3CCC(C)CC3)cc2)CC1 | 0 | 0 | 0 | 0 | 0 | 0 | - | -
Cc1cc(NC(=O)CCCOc2ccc(Cl)cc2Cl)no1 | 0 | 17 | 0 | 0 | 0 | 0 | 0 | 0
CC(=O)COc1cc2c(-c3cc4ccccc4o3)cc(=O)oc2cc1C | 0 | 26 | 0 | 0 | 0 | 0 | 0 | 0
Cc1cc(C)cc(NC(=S)N2CCC(C(=O)c3ccc(F)cc3)CC2)c1 | - | 0 | 0 | - | 0 | - | - | -
COC(=O)c1sccc1NC(=O)COc1ccc(F)cc1Cl | 0 | 10.1 | 0 | 0 | 0 | 0 | 0 | 0
COc1ccc(-c2nnc(SCC(=O)Nc3cccc(Cl)c3)o2)cc1 | 0 | 16 | 0 | 0 | 0 | 0 | 0 | 0
O=C1OCCC1Sc1nnnn1-c1ccccc1 (stereo not drawn) | 0 | 0 | 0 | 0 | 0 | 0 | - | -
CC(OC(=O)C1=COCCO1)C(=O)Nc1ccccc1C#N (stereo not drawn) | 0 | 0 | 0 | 0 | 0 | 0 | - | -
CN1C[C@@H]2[C@@H]3C(=O)N(Cc4ccccc4)C(=O)[C@@H]3[C@](Cc3ccccc3)(C1=O)N2C(=O)c1ccc(C(C)(C)C)cc1 | - | 0 | 0 | - | 0 | - | - | -
CCCCCCCCCCCC1N=C(N)NC(CCCO)=C1C(=O)OC (stereo not drawn) | - | 12 | 0 | - | 0 | - | 26 | 0
CN(C)c1ccnc(Oc2ccccc2)c1C#N | - | 0 | 0 | - | 0 | 0 | - | -
Cc1ccccc1OCC(=O)N/N=C/c1cn(Cc2ccccc2)c2ccccc12 | 0 | 33 | 0 | 0 | 0 | 0 | 12 | 0
CC(C(=O)NCC1CCCCC1)N1CCN(S(=O)(=O)c2cccs2)CC1 (stereo not drawn) | - | 0 | 0 | 0 | 0 | - | - | -
COc1ccc(CNC(=S)Nc2ccc(-c3ccccc3)cc2)cc1 | 0 | 13 | 0 | 0 | 0 | 0 | 0 | 0
COC(=O)C1=C(C)NC(=O)NC1c1ccco1 (stereo not drawn) | 0 | 0 | 0 | 0 | 0 | 0 | - | -

Screening data: PubChem, several laboratories
